The source of these data is PubChem BioAssay.

A short description of test [1]: inhibitors of TNFa-induced NFkB p65 translocation, primary screen, imaging, HUVEC, MLSMR starter and 10KST1 sets (AID 438;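 active = inhibition above 20% together with a positive visual image hit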;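 also: compound added about 3h40 before a 20 min TNFalpha stimulation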;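 as to inhibition: signal is the nuclear over cytoplasmic p65 intensity ratio per well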). The following applies: HUVEC TNFa-induced p65 nuclear translocation; cell count: measured here: nuclei count (cytotoxicity indicator), at 2.08 µM; inhibition: at 2 µM, stronger effect = higher value, 0% TNFa-plus-vehicle, 100% no-TNFa wells.
The nature of test [2]: reduction of polyQ htt aggregates in cells – imaging, exon1htt(103Q)mCFP cells, high-content imaging, primary screen (AID 483;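 active = visual image review flags a hit and inhibition of aggregation exceeds 20%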;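 also: compound exposure lasted 3 days before fixation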;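 as to nuclei count: percent of the per-plate median nuclei count of sample wells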). The conditions noted are these: exon1htt(103Q)mCFP cell line, aggregate imaging, at 2 µM; inhibition of aggregation: stronger effect = higher value; nuclei count: measured here: cell count, toxicity.
A short description of test [3]: endothelial E-selectin expression blockers – imaging, HUVEC, immunofluorescence, MLSMR starter and 10KST1 sets, primary screen (AID 487;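 active = visually confirmed hit in the image check and inhibition above 20%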;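 as to inhibition: signal is fraction of cell area covered by stained E-selectin grains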;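 as to nuclei count: 100% = median nuclei count of all wells on the same plate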). The conditions noted are these: HUVEC TNFalpha-induced E-selectin immunofluorescence imaging, at 2 µM; inhibition: stronger effect = higher value; nuclei count: measured here: cell number, toxicity.
Test [4] deals with Voltage-gated potassium channel subunit beta-2 (Rattus norvegicus) (UniProt P62483). Kind of test: inhibitors of rat Kvbeta2 reductase activity – biochemical, NADPH fluorescence, primary screen (AID 622;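 active = fluorescence slope higher than the sample average by over 3 SD, cut at about -0.22 in these data, passing the limit was not always enough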;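 also: slope of raw intensity against log time taken from 70 to 1610 s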). The conditions noted are these: recombinant KvBeta, 4-cyanobenzaldehyde reduction, at 10 µM, stronger effect = higher value.
The target is the same in test [5]. The test can be described thus: enhancers of rat Kvbeta2 NADPH turnover – biochemical, NADPH fluorescence, primary screen (AID 623;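 active = NADPH fluorescence slope more negative than the mean of all samples by about 3 SD, 99.7% confidence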;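 also: fluorescence intensity change per second fitted from 20 to 320 s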). The conditions noted are these: Recombinant KvBeta, NADPH fluorescence decrease slope, 10 min; at 10 µM; stronger effect = lower value.
In test [6] the target is Alpha-2C adrenergic receptor (Homo sapiens) (UniProt P18825). The test can be described thus: compounds altering alpha2C-coupled GIRK flux – cell-based, HEK293 alpha2C/GIRK1/2, thallium flux, primary screen (AID 624;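 active = fluorescence slope after compound addition differing from the mean of all screened samples at 99.7% confidence, in either direction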;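 also: slope of fluorescence ratio to pre-addition baseline per second over 15 to 24 s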). The following applies: thallium flux BTC fluorescence, at 10 µM, actives lie on both sides.
A short description of test [7]: inhibitors of larval lipid processing in zebrafish, primary screen, whole organism, PED6 fluorescence, gall bladder and intestine (AID 686;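 active = a full or partial loss of lipid-probe fluorescence in the fish gall bladder, intestine or both, judged by eye; inactive = no fluorescence loss, or compound toxic to the fish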;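 also: larvae 5 to 7 days old with five fish per well; signal comes from phospholipase A2 cleavage of quenched PED6 carried via bile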). The following applies: Zebrafish larvae PED6 lipid processing, fluorescence scoring; screened at 20 µM (by protocol). The gist of the method:
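Incubation: overnight exposure of larvae to compound plus PED6 / Test system: live zebrafish larvae aged 5-7 days, whole organism / Amount: 5 larvae per well / Read-out basis: visual per-well fluorescence inhibition score / Signal: visual fluorescence microscopy scoring of gall bladder, gut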

Test [8] is described as follows: blockers of RIG-like receptor reporter activation – cell-based, Sendai virus stimulus, luciferase, 10K MLSCN set, TLR/RLR signaling modifier project, primary screen (AID 602276;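 active = inhibition at or above 50% at 10 µM; inactive = inhibition below 50%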;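 also: firefly luciferase from ISG56 promoter only with Renilla not read in this screen; 0% = Sendai virus plus DMSO and 100% = medium plus DMSO without virus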). The following applies: HEK293 RL24 IRF3 luciferase reporter, at 10 µM, stronger effect = higher value.
Test [9] in a line: TLR3 IRF3 reporter activation blockers – cell-based, poly I:C stimulus, luciferase, 10K MLSCN set, primary screen (AID 602277). The conditions noted are these: HEK293-TLR3 RL24 IRF3 luciferase reporter, at 10 µM, stronger effect = higher value.

Calls of active or inactive are those of the source.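 The calls were made as follows, unless noted: active = inhibition of the reporter signal at or above 50%; inactive = inhibition below 50%.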

Sequence of Alpha-2C adrenergic receptor (Homo sapiens) (P18825 whole entry, looked up): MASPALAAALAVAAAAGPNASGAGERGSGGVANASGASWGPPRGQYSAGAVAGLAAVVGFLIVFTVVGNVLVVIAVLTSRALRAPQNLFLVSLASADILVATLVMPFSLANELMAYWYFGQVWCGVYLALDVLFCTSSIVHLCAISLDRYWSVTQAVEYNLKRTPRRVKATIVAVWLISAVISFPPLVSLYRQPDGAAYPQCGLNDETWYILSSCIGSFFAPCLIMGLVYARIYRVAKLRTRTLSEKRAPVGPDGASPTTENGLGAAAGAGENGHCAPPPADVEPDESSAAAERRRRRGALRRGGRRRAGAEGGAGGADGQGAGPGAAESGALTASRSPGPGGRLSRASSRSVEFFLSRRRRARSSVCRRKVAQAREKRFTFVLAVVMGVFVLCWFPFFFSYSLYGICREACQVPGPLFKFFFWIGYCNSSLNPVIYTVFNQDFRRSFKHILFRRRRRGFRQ
Sequence of Voltage-gated potassium channel subunit beta-2 (Rattus norvegicus) (P62483 whole entry, looked up): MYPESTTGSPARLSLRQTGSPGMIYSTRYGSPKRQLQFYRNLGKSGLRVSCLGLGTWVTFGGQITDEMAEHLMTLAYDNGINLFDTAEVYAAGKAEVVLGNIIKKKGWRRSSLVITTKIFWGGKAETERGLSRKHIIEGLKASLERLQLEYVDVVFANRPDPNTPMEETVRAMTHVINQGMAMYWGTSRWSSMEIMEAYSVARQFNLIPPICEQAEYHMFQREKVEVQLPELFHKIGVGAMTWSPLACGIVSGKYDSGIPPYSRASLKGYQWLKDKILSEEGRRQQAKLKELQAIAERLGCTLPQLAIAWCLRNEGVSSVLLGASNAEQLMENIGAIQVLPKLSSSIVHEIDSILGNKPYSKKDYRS

On to `CCCNC(=O)N1CCN(S(=O)(=O)c2ccc(C)c(C)c2)CC1`, for which, in test [1], the cell count stood at 412. Also, the inhibition in test [1] was -0.4% (inactive); in test [3], -28.8% (inactive); in test [8], -6.27% (inactive); in test [9] it was -8.98% (inactive). For the same compound, in [2], the inhibition of aggregation was -16.1% (inactive). Moreover, the nuclei count amounted to 105% in test [2] and 103% in test [3]. In test [4], the fluorescence slope is -0.486 (inactive). Besides, the NADPH fluorescence slope in [5] was -5.4e-05 (inactive). In [6], the slope was 0.00557 (inactive). In test [7], the result was inactive.
For the compound `COC(=O)Cc1cc(=O)n(-c2ccccc2)[nH]1`, in test [1], the cell count was 435. The inhibition in test [1] is 3.1% (inactive); in [3] it was -67.7% (inactive); in [8], 17.9% (inactive); in test [9] it was 21.3% (inactive). In addition, the inhibition of aggregation in test [2] is -18.2% (inactive). Besides, the nuclei count in [2] is 106%; in test [3], 111%. For the same compound, the fluorescence slope in [4] is -0.379 (inactive). The NADPH fluorescence slope in test [5] is -1.8e-05 (inactive). Besides, the slope in [6] is 0.00454 (inactive). Also, the compound was classed as inactive in test [7].
Take `COc1ccccc1OCCNC(=O)c1cccs1`: the cell count in test [1] worked out at 333. The inhibition was 4.3% (inactive) in test [1], -31.8% (inactive) in test [3], -16% (inactive) in test [8] and -43% (inactive) in test [9]. Further, the inhibition of aggregation in test [2] is 12.7% (inactive). The results for the nuclei count in test [2] and in [3] were 97.7% and 99%, respectively. Also, in test [4], the fluorescence slope is -0.383 (inactive). The NADPH fluorescence slope in test [5] is -5.1e-05 (inactive). Besides, the slope in test [6] was 0.00529 (inactive). Besides, the compound was called inactive in [7].
With `CCCC(OC(=O)CN1C(=O)COc2ccccc21)C(=O)NC1CCCC1` (stereo not given), in test [1], the cell count was 637. Also, the inhibition in test [1] was 5.5% (inactive); in test [3] it was -88% (inactive); in [8], 20.6% (inactive); in test [9], 23.6% (inactive). For the same compound, the inhibition of aggregation in [2] was 1.5% (inactive). In addition, the nuclei count was found to be 129% in test [2] and 106% in [3]. Also, in test [4], the fluorescence slope is -0.434 (inactive). Besides, the NADPH fluorescence slope in [5] is -1.6e-05 (inactive). In addition, the slope in [6] was 0.00522 (inactive). In addition, the compound was classed as inactive in test [7].
Turning to `Cn1c(=O)[nH]c(=O)c2c1nc(Br)n2CCCSc1nc2ccccc2o1`, the cell count in test [1] stood at 588. Also, the inhibition was -2.9% (inactive) in test [1], -8.4% (inactive) in [3], 17.2% (inactive) in [8] and 9.4% (inactive) in [9]. In addition, the inhibition of aggregation in [2] is -18.5% (inactive). For the same compound, the nuclei count in [2] was found to be 112%; in test [3] it was 100%. Besides, in [4], the fluorescence slope was -0.352 (inactive). The NADPH fluorescence slope in test [5] was -6.5e-05 (inactive). The slope in test [6] is 0.00502 (inactive). Further, the compound was classed as inactive in test [7].
With `Cn1c(CSc2nc3ccccc3s2)nnc1SCC(=O)NCCN1CCOCC1`, the cell count in test [1] was 487. For the same compound, the inhibition in [1] is 4.5% (inactive); in test [3], -23% (inactive); in test [8], -5.77% (inactive); in [9] it was 13.9% (inactive). Further, the inhibition of aggregation in test [2] is -3.4% (inactive). Besides, the nuclei count in [2] was found to be 94.1%; in [3] it was 125%. The fluorescence slope in test [4] was -0.409 (inactive). Moreover, the NADPH fluorescence slope in test [5] was -8.1e-06 (inactive). The slope in test [6] is 0.00477 (inactive). In addition, in test [7], the compound was called inactive.
With `CCCn1nnc(NCc2ccc(OCc3cccs3)c(OC)c2)n1`, in test [1], the cell count was 226. Further, the inhibition in test [1] is -5.8% (inactive); in test [3] it was -51.4% (inactive); in [8], 8.88% (inactive); in [9], 6.19% (inactive). For the same compound, in [2], the inhibition of aggregation is 7.5% (inactive). Moreover, the results for the nuclei count in test [2] and in test [3] were 90% and 99%, respectively. In [4], the fluorescence slope was -0.467 (inactive). Further, the NADPH fluorescence slope in test [5] was -3.7e-05 (inactive). Besides, the slope in test [6] is 0.00561 (inactive). For the same compound, in test [7], the outcome was inactive.
As to `C=CCN(CC=C)C(=O)Nc1cc(Cl)ccc1OC`, the cell count in [1] was 373. Besides, the inhibition in [1] is 0.5% (inactive); in test [3], -87.7% (inactive); in [8] it was 4.56% (inactive); in test [9], -3.97% (inactive). The inhibition of aggregation in test [2] is -7.2% (inactive). Also, the nuclei count in test [2] is 103%; in [3], 111%. In addition, the fluorescence slope in test [4] is -0.402 (inactive). Moreover, the NADPH fluorescence slope in test [5] is -3.2e-05 (inactive). In addition, the slope in test [6] was 0.0044 (inactive). Besides, the call in test [7] was inactive.
With `COC(=O)c1[nH]c2ccc(C)cc2c1NC(=O)CN1CCN(C(=O)c2ccccc2)CC1`, in [1], the cell count was 330. The inhibition was -4% (inactive) in test [1], -26.1% (inactive) in test [3], 18.9% (inactive) in [8] and 14.6% (inactive) in test [9]. Further, the inhibition of aggregation in test [2] was 3% (inactive). Also, the nuclei count was 99.5% in [2] and 102% in test [3]. Besides, the fluorescence slope in test [4] was -0.306 (inactive). The NADPH fluorescence slope in test [5] is -3.3e-05 (inactive). Besides, the slope in test [6] was 0.00437 (inactive). Moreover, in test [7], the compound was called inactive.
As for `CC(=O)NCCC(=O)Nc1ccc(C)c(F)c1`, the cell count in test [1] is 417. Moreover, the inhibition in [1] was -4.4% (inactive); in test [3], -55.7% (inactive); in test [8] it was -3.46% (inactive); in test [9] it was -7.08% (inactive). In addition, the inhibition of aggregation in test [2] was -5.1% (inactive). Besides, the results for the nuclei count in test [2] and in [3] were 109% and 110%, respectively. Besides, the fluorescence slope in test [4] is -0.451 (inactive). Also, in test [5], the NADPH fluorescence slope was -1.3e-05 (inactive). In addition, the slope in [6] is 0.00617 (inactive). Besides, the result in test [7] was inactive.
